Columns and labels:
Conditions in all cases: in vivo
Rattus norvegicus [1] = assay: The biodistribution of the [125I]-labeled compound in rats after intravenous injection was evaluated in kidney at 4.00 hrs; value ranges from 0.14-0.21 (ID.kg/g); type: ADME, organism-based
Procedure, shortened: (§1)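 Male Sprague-Dawley rats (250–300 g), under ether anesthesia, given 10–15 μCi of the NCA ¹²⁵I-labeled agent iv in 0.1 mL saline. Groups of N = 3 were killed at 0.25, 1 or 4 h. Blood and tissues were removed, weighed and counted in a γ-well scintillation counter. Values are mean % ID·kg/g (range).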

Rattus norvegicus [2] = assay: The biodistribution of the [125I]-labeled compound in rats after intravenous injection was evaluated in adrenal at 1.00 hrs; value ranges from 0.12-0.19 (ID.kg/g); type: ADME, organism-based
Procedure, shortened: (§2)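 Male Sprague-Dawley rats (250–300 g) under ether anesthesia were given an iv injection of no-carrier-added 125I-labelled agent (10–15 μCi in 0.1 mL saline). The agent was iodinated with chloramine-T in acetate buffer and purified by C-18 HPLC. Groups of N = 3 were killed at 0.25, 1 and 4 h. Blood and tissues were weighed and γ-counted. Values are % ID·kg/g, mean (range).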

Rattus norvegicus [3] = assay: The biodistribution of the [125I]-labeled compound in rats after intravenous injection was evaluated in adrenal at 4.00 hrs; value ranges from 0.11-0.13 (ID.kg/g); type: ADME, organism-based; procedure, shortened: as §2
Rattus norvegicus [4] = assay: The biodistribution of the [125I]-labeled compound in rats after intravenous injection was evaluated in lung at 0.25 hrs (ID.kg/g); type: ADME, organism-based; procedure, shortened: as §1
Rattus norvegicus [5] = assay: The biodistribution of the [125I]-labeled compound in rats after intravenous injection was evaluated in brain at 4.00 hrs (ID.kg/g); type: ADME, organism-based; procedure, shortened: as §2
Rattus norvegicus [6] = assay: The biodistribution of the [125I]-labeled compound in rats after intravenous injection was evaluated in thyroid at 4.00 hrs; value ranges from 2.48-3.53 (ID.kg/g); type: ADME, organism-based, Thyroid gland
Procedure, shortened: (§3)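 Male Sprague-Dawley rats (250–300 g) under ether anesthesia given iv 0.1 mL saline containing 10–15 μCi of NCA ¹²⁵I-labeled agent (chloramine-T iodination, HPLC-purified). Groups of 3 killed at 0.25, 1 and 4 h. Blood and tissues excised, weighed and γ-counted. Values are mean (range) of % injected dose × body mass (kg) per gram of tissue.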

Rattus norvegicus [7] = assay: The biodistribution of the [125I]-labeled compound in rats after intravenous injection was evaluated in fat at 4.00 hrs; value ranges from 0.06-0.07 (ID.kg/g); type: ADME, organism-based, Adipose tissue; procedure, shortened: as §2
Rattus norvegicus [8] = assay: The biodistribution of the [125I]-labeled compound in rats after intravenous injection was evaluated in fat at 0.25 hr; value ranges from 0.07-0.09 (ID.kg/g); type: ADME, organism-based, Adipose tissue; procedure, shortened: as §2
Rattus norvegicus [9] = assay: The biodistribution of the [125I]-labeled compound in rats after intravenous injection was evaluated in blood at 4.00 hrs (ID.kg/g); type: ADME, organism-based; procedure, shortened: as §2
Rattus norvegicus [10] = assay: The biodistribution of the [125I]-labeled compound in rats after intravenous injection was evaluated in adrenal at 0.25 hrs; value ranges from 0.22-0.37 (ID.kg/g); type: ADME, organism-based; procedure, shortened: as §2
Rattus norvegicus [11] = assay: The biodistribution of the [125I]-labeled compound in rats after intravenous injection was evaluated in lung at 4.00 hrs (ID.kg/g); type: ADME, organism-based; procedure, shortened: as §1
Rattus norvegicus [12] = assay: The biodistribution of the [125I]-labeled compound in rats after intravenous injection was evaluated in heart at 1.00 hrs; value ranges from 0.11-0.13 (ID.kg/g); type: ADME, organism-based; procedure, shortened: as §2
Rattus norvegicus [13] = assay: The biodistribution of the [125I]-labeled compound in rats after intravenous injection was evaluated in heart at 4.00 hrs; value ranges from 0.12-0.14 (ID.kg/g); type: ADME, organism-based; procedure, shortened: as §1
Rattus norvegicus [14] = assay: The biodistribution of the [125I]-labeled compound in rats after intravenous injection was evaluated in lung at 1.00 hrs (ID.kg/g); type: ADME, organism-based; procedure, shortened: as §1
Rattus norvegicus [15] = assay: The biodistribution of the [125I]-labeled compound in rats after intravenous injection was evaluated in thyroid at 0.25 hrs (ID.kg/g); type: ADME, organism-based, Thyroid gland; procedure, shortened: as §3
Rattus norvegicus [16] = assay: The biodistribution of the [125I]-labeled compound in rats after intravenous injection was evaluated in muscle at 1.00 hrs; value ranges from 0.03-0.05 (ID.kg/g); type: ADME, organism-based, Muscle tissue; procedure, shortened: as §3
Rattus norvegicus [17] = assay: The biodistribution of the [125I]-labeled compound in rats after intravenous injection was evaluated in thyroid at 1.00 hrs value ranges from 2.04-2.76( ID.kg/g); type: ADME, organism-based, Thyroid gland; procedure, shortened: as §3
Rattus norvegicus [18] = assay: The biodistribution of the [125I]-labeled compound in rats after intravenous injection was evaluated in liver at 4.00 hrs; value ranges from 0.19-0.21 (ID.kg/g); type: ADME, organism-based; procedure, shortened: as §1
Rattus norvegicus [19] = assay: The biodistribution of the [125I]-labeled compound in rats after intravenous injection was evaluated in liver at 1.00 hrs; value ranges from 0.27-0.47 (ID.kg/g); type: ADME, organism-based; procedure, shortened: as §1
Rattus norvegicus [20] = assay: The biodistribution of the [125I]-labeled compound in rats after intravenous injection was evaluated in brain at 1.00 hrs; (ID.kg/g); type: ADME, organism-based; procedure, shortened: as §2
Rattus norvegicus [21] = assay: The biodistribution of the [125I]-labeled compound in rats after intravenous injection was evaluated in kidney at 1.00 hrs; value ranges from 0.28-0.33 (ID.kg/g); type: ADME, organism-based; procedure, shortened: as §1
Rattus norvegicus [22] = assay: The biodistribution of the [125I]-labeled compound in rats after intravenous injection was evaluated in blood at 0.25 hrs (ID.kg/g); type: ADME, organism-based; procedure, shortened: as §2
Rattus norvegicus [23] = assay: The biodistribution of the [125I]-labeled compound in rats after intravenous injection was evaluated in muscle at 4.00 hrs (ID.kg/g); type: ADME, organism-based, Muscle tissue; procedure, shortened: as §3
Rattus norvegicus [24] = assay: The biodistribution of the [125I]-labeled compound in rats after intravenous injection was evaluated in liver at 0.25 hr; value ranges from 0.24-0.40 (ID.kg/g); type: ADME, organism-based; procedure, shortened: as §1
Rattus norvegicus [25] = assay: The biodistribution of the [125I]-labeled compound in rats after intravenous injection was evaluated in heart at 0.25 hrs; value ranges from 0.10-0.11 (ID.kg/g); type: ADME, organism-based; procedure, shortened: as §2
Rattus norvegicus [26] = assay: The biodistribution of the [125I]-labeled compound in rats after intravenous injection was evaluated in kidney at 0.25 hr; value ranges from 0.31-0.38 (ID.kg/g); type: ADME, organism-based; procedure, shortened: as §1
Rattus norvegicus [27] = assay: The biodistribution of the [125I]-labeled compound in rats after intravenous injection was evaluated in muscle at 0.25 hrs; value ranges from 0.06-0.07 (ID.kg/g); type: ADME, organism-based, Muscle tissue; procedure, shortened: as §3
Rattus norvegicus [28] = assay: The biodistribution of the [125I]-labeled compound in rats after intravenous injection was evaluated in blood at 1.00 hrs (ID.kg/g); type: ADME, organism-based; procedure, shortened: as §2
Rattus norvegicus [29] = assay: The biodistribution of the [125I]-labeled compound in rats after intravenous injection was evaluated in brain at 0.25 hrs; value ranges from 0.19-0.26 (ID.kg/g); type: ADME, organism-based
Rattus norvegicus [30] = assay: The biodistribution of the [125I]-labeled compound in rats after intravenous injection was evaluated in fat at 1.00 hrs; value ranges from 0.08-0.12 (ID.kg/g); type: ADME, organism-based, Adipose tissue; procedure, shortened: as §2

## CN1CCN(c2ccc(I)cc2)CC1
Rattus norvegicus [1]
  Biodistribution: 0.21%
Rattus norvegicus [2]
  Biodistribution: 0.19%
Rattus norvegicus [3]
  Biodistribution: 0.13%
Rattus norvegicus [4]
  Biodistribution: 0.22%
Rattus norvegicus [5]
  Biodistribution: 0.05%
Rattus norvegicus [6]
  Biodistribution: 3.53%
Rattus norvegicus [7]
  Biodistribution: 0.07%
Rattus norvegicus [8]
  Biodistribution: 0.09%
Rattus norvegicus [9]
  Biodistribution: 0.02 % ID·kg/g
Rattus norvegicus [10]
  Biodistribution: 0.37%
Rattus norvegicus [11]
  Biodistribution: 0.09%
Rattus norvegicus [12]
  Biodistribution: 0.13%
Rattus norvegicus [13]
  Biodistribution: 0.14%
Rattus norvegicus [14]
  Biodistribution: 0.2%
Rattus norvegicus [15]
  Biodistribution: 0.96%
Rattus norvegicus [16]
  Biodistribution: 0.05%
Rattus norvegicus [17]
  Biodistribution: 2.76%
Rattus norvegicus [18]
  Biodistribution: 0.21%
Rattus norvegicus [19]
  Biodistribution: 47%
Rattus norvegicus [20]
  Biodistribution: 0.05%
Rattus norvegicus [21]
  Biodistribution: 0.33%
Rattus norvegicus [22]
  Biodistribution: 0.04 % ID·kg/g
Rattus norvegicus [23]
  Biodistribution: 0.02 %ID·kg/g
Rattus norvegicus [24]
  Biodistribution: 0.4%
Rattus norvegicus [25]
  Biodistribution: 0.11%
Rattus norvegicus [26]
  Biodistribution: 0.38%
Rattus norvegicus [27]
  Biodistribution: 0.07%
Rattus norvegicus [28]
  Biodistribution: 0.04%
Rattus norvegicus [29]
  Biodistribution: 0.26%
Rattus norvegicus [30]
  Biodistribution: 0.12%
